# Test results as given in ChEMBL document CHEMBL1155883, “5-Alkyl-6-benzyl-2-(2-oxo-2-phenylethylsulfanyl)pyrimidin-4(3H)-ones, a series of anti-HIV-1 agents of the dihydro-alkoxy-benzyl-oxopyrimidine family with peculiar structure-activity relationship profile” (J Med Chem, 2008).
# pEC50: −log10 of the molar value.
# Columns and labels:
# [1] = tested on: Human immunodeficiency virus 1; experiment: Resistance index, ratio of ID50 for reverse transcriptase K103N mutant to IC50 for wild-type HIV1 sreverse transcriptase
# Procedure, shortened: (§1)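 Recombinant wt and K103N, L100I or Y181I HIV-1 RT (>95% pure), 2-4 nM. RNA-dependent DNA polymerase assay on 0.5 µg poly(rA)/oligo(dT) 10:1 (0.3 µM 3'-OH ends) with 10 µM [3H]-dTTP and 8% final DMSO. Aliquots taken every 2 min. Inhibitor range 0.2-5× ID50, fitted to a noncompetitive model. Fold resistance is mutant ID50 divided by wt ID50.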
# [2] = tested on: Human immunodeficiency virus 1; experiment: Resistance index, ratio of ID50 for reverse transcriptase Y181I mutant to IC50 for wild-type HIV1 reverse transcriptase; procedure, shortened: as §1
# [3] = tested on: Human immunodeficiency virus type 1 reverse transcriptase (Human immunodeficiency virus 1), Q72547 [L100I]
# [4] = tested on: Human immunodeficiency virus type 1 reverse transcriptase (Human immunodeficiency virus 1), Q72547 [K103N]
# [5] = tested on: Human immunodeficiency virus 1; experiment: Antiviral activity against HIV1 isolates with reverse transcriptase K103N mutation in human MT4 cells assessed as inhibition of virus-induced cytopathogenicity by MTT assay; format: functional, organism-based; details: Human immunodeficiency virus 1, MT4
# Procedure, shortened: (§2)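 MT-4 lymphoid cells infected with HIV-1 carrying RT K103N, Y181C or Y188L, in the presence of different drug concentrations. Viable cells counted at day 5 postinfection by MTT colorimetric assay. EC50 is the concentration that inhibits 50% of the HIV-induced cytopathic effect.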
# [6] = tested on: Human immunodeficiency virus type 1 reverse transcriptase (Human immunodeficiency virus 1), Q72547 [Y181I]
# [7] = tested on: Human immunodeficiency virus 1; experiment: Antiviral activity against HIV1 isolates with reverse transcriptase Y181C mutation in human MT4 cells assessed as inhibition of virus-induced cytopathogenicity by MTT assay; format: functional, organism-based; details: Human immunodeficiency virus 1, MT4; procedure, shortened: as §2
# [8] = tested on: Human immunodeficiency virus 1; experiment: Resistance index, ratio of EC50 for drug-resistant HIV1 isolate with reverse transcriptase Y181C mutation to EC50 for wild type HIV1 NL4-3; format: functional
# Procedure, shortened: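 Fold resistance is the EC50 against the K103N, Y181C or Y188L mutant strain divided by the EC50 against wt NL4-3. Each EC50 is from MT-4 cells infected in the presence of different drug concentrations, with viability read by MTT at day 5 postinfection.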
# [9] = tested on: Human immunodeficiency virus 1; experiment: Antiviral activity against HIV1 NL4-3 in human MT4 cells assessed as inhibition of virus-induced cytopathogenicity by MTT assay; format: functional, organism-based; details: Human immunodeficiency virus 1, NL4-3, MT4
# Procedure, shortened: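 MT-4 lymphoid cells infected with wild-type HIV-1 NL4-3 in the presence of a range of compound concentrations. Viable cells were counted by MTT colorimetric read-out at day 5 post-infection. EC50 is the concentration giving 50% protection from virus-induced cytopathic effect. Means ± SD from at least two or three experiments.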
# [10] = biological target: Human immunodeficiency virus type 1 reverse transcriptase (Human immunodeficiency virus 1) (UniProt Q72547)
# [11] = tested on: Human immunodeficiency virus 1; experiment: Antiviral activity against HIV1 isolates with reverse transcriptase Y188L mutation in human MT4 cells assessed as inhibition of virus-induced cytopathogenicity by MTT assay; format: functional, organism-based; details: Human immunodeficiency virus 1, MT4; procedure, shortened: as §2
# [12] = Selectivity index, ratio of CC50 for human MT4 cells to EC50 for HIV1 NL4-3; format: toxicity, cell-based; details: read-out: Ratio CC50/EC50
# Procedure, shortened: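 Computed as CC50/EC50. CC50 comes from MTT viability of mock-infected MT-4 cells and EC50 from MTT protection of NL4-3-infected MT-4 cells, both read at day 5.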
# [13] = Cytotoxicity against human MT4 cells by MTT assay; format: cell-based
# Procedure, shortened: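 Mock-infected MT-4 cells were exposed to a range of compound concentrations. Viability was read by MTT at day 5. CC50 is the concentration that kills 50% of uninfected cells. The top concentration was limited by compound precipitation in culture medium. Means ± SD from at least two or three experiments.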
# [14] = tested on: Human immunodeficiency virus 1; experiment: Resistance index, ratio of ID50 for reverse transcriptase L100I mutant to IC50 for wild-type HIV1 reverse transcriptase; procedure, shortened: as §1
Compound,Ratio [1],Ratio [2],ID50 [3] [nM],ID50 [4] [nM],pEC50 [5],ID50 [6] [nM],pEC50 [7],Ratio EC50 [8],pEC50 [9],ID50 [10] [nM],pEC50 [11],selectivity ratio [12],CC50 [13] [nM],Ratio [14]
CCc1c(Cc2c(F)cccc2F)nc(SCC(=O)c2ccc(OC)cc2)[nH]c1=O,110,19,> 40000,3410,< 4.24,580,6.60,28,8.05,31,< 4.24,> 6440,> 58000,–
O=c1cc(Cc2c(F)cccc2F)nc(Sc2ccccc2)[nH]1,–,–,–,–,–,–,–,–,5.85,–,–,> 54,> 76000,–
CC(=O)CSc1nc(Cc2c(F)cccc2F)cc(=O)[nH]1,–,–,–,–,–,–,–,–,5.51,–,–,> 26,> 81000,–
Cc1c(Cc2c(F)cccc2F)nc(SCc2ccccn2)[nH]c1=O,–,–,–,–,–,–,–,–,5.00,–,–,> 7,> 70000,–
O=C1Nc2ccc(Cl)cc2[C@@](C#CC2CC2)(C(F)(F)F)O1 [EFAVIRENZ],–,–,–,–,6.41,–,7.36,–,8.15,–,–,–,> 3000,–
CC(C)c1c(Cc2c(F)cccc2Cl)nc(SCC(=O)c2ccc(F)cc2)[nH]c1=O,1670,–,–,40000,< 4.25,> 40000,6.25,140,8.40,24,< 4.26,> 14000,> 56000,–
COc1ccc(C(=O)CSc2nc(Cc3c(F)cccc3F)c(C)c(=O)[nH]2)cc1,87,4,> 40000,22700,< 4.22,1170,6.19,13,7.32,260,< 4.22,> 1250,> 60000,–
O=c1cc(Cc2c(F)cccc2F)nc(SCCc2ccccc2)[nH]1,–,–,–,–,–,–,–,–,6.52,–,–,> 233,> 70000,–
COc1ccc(C(=O)CSc2nc(Cc3c(Cl)cccc3Cl)c(C)c(=O)[nH]2)cc1,–,5,> 40000,> 40000,< 4.25,460,5.92,18,7.17,94,< 4.25,> 836,> 56000,–
O=C(CSc1nc(Cc2c(F)cccc2F)cc(=O)[nH]1)c1ccc(Cl)cc1,–,–,–,–,–,–,–,–,5.01,–,–,> 6,> 61000,–
COc1ccc(C(=O)CSc2nc(Cc3c(F)cccc3Cl)cc(=O)[nH]2)cc1,243,–,500,3400,< 4.92,> 40000,< 4.92,–,5.81,14,< 4.92,> 8,> 12000,36
Cc1c(Cc2c(F)cccc2F)nc(SCc2cccnc2)[nH]c1=O,–,–,–,–,–,–,–,–,5.23,–,–,> 12,> 70000,–
Cc1cc(C)cc(CSc2nc(Cc3c(F)cccc3F)c(C)c(=O)[nH]2)c1,–,–,–,–,–,–,–,–,4.85,–,–,> 5,> 65000,–
Cc1c(Cc2c(F)cccc2F)nc(SC(C)C)[nH]c1=O,–,–,–,–,–,–,–,–,8.22,–,–,> 12800,> 77000,–
COc1ccc(C(=O)CSc2nc(Cc3c(Cl)cccc3Cl)cc(=O)[nH]2)cc1,694,2,> 40000,37500,< 4.96,110,< 4.96,–,5.91,54,< 4.96,> 9,> 11000,–
Cc1c(Cc2c(F)cccc2F)nc(SCc2ccc([N+](=O)[O-])cc2)[nH]c1=O,–,–,–,–,–,–,–,–,5.92,–,–,> 31,> 37000,–
